Columns and labels:
[1] = biological target: Glutamate receptor ionotropic, kainate 2 (Rattus norvegicus, UniProt P42260); assay: Antagonist activity at rat recombinant GLuR6 expressed in Xenopus oocytes assessed as inhibition of glutamate-induced current by two-electrode voltage-clamp electrophysiology; assay type: functional, cell-based; settings: oocyte
In short: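 Rat GluR6 expressed in Xenopus oocytes, pretreated with 10 μM concanavalin A for 10 min, then activated by 100 μM glutamate. Cells were held at −40 mV in 90 mM NaCl, 1.0 KCl, 0.5 BaCl2, 0.005 EDTA and 10 HEPES, pH 7.4, at 23°C. Compounds were diluted from 20 mM DMSO stocks, final DMSO 0.05-0.5%. Concentration-effect curves were recorded.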

Glutamate receptor 1 = Glutamate receptor 1 (Rattus norvegicus, UniProt P19490); assay: Antagonist activity at rat recombinant GLuR1 expressed in Xenopus oocytes assessed as inhibition of glutamate-induced current by two-electrode voltage-clamp electrophysiology; assay type: functional, cell-based, Oocyte
Chain of Glutamate receptor 1 (P19490 whole entry, the tested form may be a part): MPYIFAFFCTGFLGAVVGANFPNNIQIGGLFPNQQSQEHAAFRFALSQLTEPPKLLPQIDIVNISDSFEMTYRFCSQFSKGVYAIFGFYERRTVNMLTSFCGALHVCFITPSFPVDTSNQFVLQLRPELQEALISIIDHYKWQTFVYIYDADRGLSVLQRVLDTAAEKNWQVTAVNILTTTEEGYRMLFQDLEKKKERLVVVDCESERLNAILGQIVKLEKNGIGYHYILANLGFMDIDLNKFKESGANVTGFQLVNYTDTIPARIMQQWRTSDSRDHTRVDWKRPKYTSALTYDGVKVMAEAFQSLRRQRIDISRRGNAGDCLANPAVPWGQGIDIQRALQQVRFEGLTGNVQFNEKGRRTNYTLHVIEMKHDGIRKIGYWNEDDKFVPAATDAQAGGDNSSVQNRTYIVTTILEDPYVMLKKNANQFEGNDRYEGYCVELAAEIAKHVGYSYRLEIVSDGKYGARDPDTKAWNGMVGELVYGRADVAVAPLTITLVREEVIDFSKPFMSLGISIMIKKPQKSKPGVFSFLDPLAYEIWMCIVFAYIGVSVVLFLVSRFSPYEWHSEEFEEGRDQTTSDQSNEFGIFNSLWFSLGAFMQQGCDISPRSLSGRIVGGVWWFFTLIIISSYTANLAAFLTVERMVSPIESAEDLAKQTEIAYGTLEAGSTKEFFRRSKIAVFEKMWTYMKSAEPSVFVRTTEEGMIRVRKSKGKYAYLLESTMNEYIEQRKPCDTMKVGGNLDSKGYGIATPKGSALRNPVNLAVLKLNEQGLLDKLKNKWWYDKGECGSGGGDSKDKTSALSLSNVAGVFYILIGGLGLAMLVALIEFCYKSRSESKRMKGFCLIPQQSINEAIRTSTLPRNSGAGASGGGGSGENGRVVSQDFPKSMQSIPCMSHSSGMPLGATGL
In short: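 Two-electrode voltage clamp at −40 mV on Xenopus oocytes expressing rat GluR1, perfused with 90 NaCl, 1.0 KCl, 0.5 BaCl2, 0.005 EDTA, 10 HEPES (mM), pH 7.4, 23°C; activated by 100 μM glutamate. From 20 mM DMSO stocks, 5-7 concentrations, ≥4 oocytes each. Hill fit to mean composite curves normalized to control, minimum usually fixed at 0. Response >75% at 100 μM reported as >300 μM.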

[2] = biological target: Ionotropic glutamate receptor NMDA 1/2D (Rattus norvegicus, UniProt P35439+Q62645); assay: Antagonist activity at rat recombinant NR1-NR2D receptor expressed in Xenopus oocytes at holding potential of -40mV by two-electrode voltage-clamp electrophysiology; assay type: functional, cell-based, Oocyte
In short: (§1)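 Oocytes expressing rat NR1-1a with NR2A, NR2B, NR2C or NR2D, clamped at −40 mV in Ba2+/HEPES recording solution pH 7.4, 23°C. Current evoked by 100 μM glutamate plus 30 μM glycine. Final DMSO 0.05-0.5%, 5-7 inhibitor concentrations, ≥4 oocytes each. IC50 from Hill fit of normalized mean composite data. Some NR2A oocytes given BAPTA-AM or K-BAPTA.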

[3] = biological target: Glutamate NMDA receptor; Grin1/Grin2b (Rattus norvegicus, UniProt P35439+Q00960); assay: Antagonist activity at rat recombinant NR1-NR2B receptor expressed in Xenopus oocytes at holding potential of -40mV by two-electrode voltage-clamp electrophysiology; assay type: functional, cell-based, Oocyte; settings: read-out: IC50
Chain of Glutamate NMDA receptor; Grin1/Grin2b (Q00960 whole entry, other chains not shown): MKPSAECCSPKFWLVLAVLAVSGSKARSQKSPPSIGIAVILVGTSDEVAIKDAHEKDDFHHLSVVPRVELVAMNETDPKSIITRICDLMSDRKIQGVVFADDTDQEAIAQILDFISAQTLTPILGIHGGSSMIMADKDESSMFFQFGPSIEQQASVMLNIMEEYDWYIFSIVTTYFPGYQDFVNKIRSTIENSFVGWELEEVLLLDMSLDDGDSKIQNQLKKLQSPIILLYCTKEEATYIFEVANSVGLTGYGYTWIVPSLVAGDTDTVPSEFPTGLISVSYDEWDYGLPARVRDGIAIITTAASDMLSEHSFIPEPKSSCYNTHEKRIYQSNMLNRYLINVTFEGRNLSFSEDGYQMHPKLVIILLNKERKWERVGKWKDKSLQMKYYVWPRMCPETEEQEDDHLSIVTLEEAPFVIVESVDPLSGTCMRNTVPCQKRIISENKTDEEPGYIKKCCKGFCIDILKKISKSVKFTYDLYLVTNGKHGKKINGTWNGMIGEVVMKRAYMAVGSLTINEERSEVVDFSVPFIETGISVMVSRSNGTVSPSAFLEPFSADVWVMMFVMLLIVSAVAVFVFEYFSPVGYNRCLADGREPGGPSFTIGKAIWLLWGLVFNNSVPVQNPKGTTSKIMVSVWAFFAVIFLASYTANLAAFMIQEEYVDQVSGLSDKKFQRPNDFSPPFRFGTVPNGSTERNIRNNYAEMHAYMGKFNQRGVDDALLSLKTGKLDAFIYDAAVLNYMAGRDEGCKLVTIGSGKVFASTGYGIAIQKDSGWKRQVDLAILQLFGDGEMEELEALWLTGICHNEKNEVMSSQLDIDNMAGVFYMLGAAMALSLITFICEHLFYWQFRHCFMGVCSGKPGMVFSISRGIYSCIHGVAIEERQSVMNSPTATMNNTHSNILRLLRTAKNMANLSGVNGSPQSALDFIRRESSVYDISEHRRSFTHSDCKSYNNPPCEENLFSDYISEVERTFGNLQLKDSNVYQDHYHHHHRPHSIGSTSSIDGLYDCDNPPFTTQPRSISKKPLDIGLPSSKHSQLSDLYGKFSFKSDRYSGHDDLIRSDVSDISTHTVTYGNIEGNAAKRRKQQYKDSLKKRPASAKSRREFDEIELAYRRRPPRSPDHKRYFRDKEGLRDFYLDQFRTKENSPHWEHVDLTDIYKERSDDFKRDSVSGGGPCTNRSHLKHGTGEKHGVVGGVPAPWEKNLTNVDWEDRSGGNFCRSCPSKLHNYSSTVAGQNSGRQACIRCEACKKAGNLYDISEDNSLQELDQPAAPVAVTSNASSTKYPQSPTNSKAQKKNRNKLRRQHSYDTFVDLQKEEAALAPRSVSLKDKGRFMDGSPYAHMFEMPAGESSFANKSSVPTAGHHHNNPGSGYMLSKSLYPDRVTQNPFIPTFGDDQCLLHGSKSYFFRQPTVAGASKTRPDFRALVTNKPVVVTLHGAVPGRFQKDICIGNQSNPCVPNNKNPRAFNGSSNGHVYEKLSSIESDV
In short: as §1, with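 “data. […]” for “data.”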

[4] = biological target: Glutamate NMDA receptor; Grin1/Grin2c (Rattus norvegicus, UniProt P35439+Q00961); assay: Antagonist activity at rat recombinant NR1-NR2C receptor expressed in Xenopus oocytes at holding potential of -40mV by two-electrode voltage-clamp electrophysiology; assay type: functional, cell-based, Oocyte
Chain of Glutamate NMDA receptor; Grin1/Grin2c (Q00961 whole entry, other chains not shown): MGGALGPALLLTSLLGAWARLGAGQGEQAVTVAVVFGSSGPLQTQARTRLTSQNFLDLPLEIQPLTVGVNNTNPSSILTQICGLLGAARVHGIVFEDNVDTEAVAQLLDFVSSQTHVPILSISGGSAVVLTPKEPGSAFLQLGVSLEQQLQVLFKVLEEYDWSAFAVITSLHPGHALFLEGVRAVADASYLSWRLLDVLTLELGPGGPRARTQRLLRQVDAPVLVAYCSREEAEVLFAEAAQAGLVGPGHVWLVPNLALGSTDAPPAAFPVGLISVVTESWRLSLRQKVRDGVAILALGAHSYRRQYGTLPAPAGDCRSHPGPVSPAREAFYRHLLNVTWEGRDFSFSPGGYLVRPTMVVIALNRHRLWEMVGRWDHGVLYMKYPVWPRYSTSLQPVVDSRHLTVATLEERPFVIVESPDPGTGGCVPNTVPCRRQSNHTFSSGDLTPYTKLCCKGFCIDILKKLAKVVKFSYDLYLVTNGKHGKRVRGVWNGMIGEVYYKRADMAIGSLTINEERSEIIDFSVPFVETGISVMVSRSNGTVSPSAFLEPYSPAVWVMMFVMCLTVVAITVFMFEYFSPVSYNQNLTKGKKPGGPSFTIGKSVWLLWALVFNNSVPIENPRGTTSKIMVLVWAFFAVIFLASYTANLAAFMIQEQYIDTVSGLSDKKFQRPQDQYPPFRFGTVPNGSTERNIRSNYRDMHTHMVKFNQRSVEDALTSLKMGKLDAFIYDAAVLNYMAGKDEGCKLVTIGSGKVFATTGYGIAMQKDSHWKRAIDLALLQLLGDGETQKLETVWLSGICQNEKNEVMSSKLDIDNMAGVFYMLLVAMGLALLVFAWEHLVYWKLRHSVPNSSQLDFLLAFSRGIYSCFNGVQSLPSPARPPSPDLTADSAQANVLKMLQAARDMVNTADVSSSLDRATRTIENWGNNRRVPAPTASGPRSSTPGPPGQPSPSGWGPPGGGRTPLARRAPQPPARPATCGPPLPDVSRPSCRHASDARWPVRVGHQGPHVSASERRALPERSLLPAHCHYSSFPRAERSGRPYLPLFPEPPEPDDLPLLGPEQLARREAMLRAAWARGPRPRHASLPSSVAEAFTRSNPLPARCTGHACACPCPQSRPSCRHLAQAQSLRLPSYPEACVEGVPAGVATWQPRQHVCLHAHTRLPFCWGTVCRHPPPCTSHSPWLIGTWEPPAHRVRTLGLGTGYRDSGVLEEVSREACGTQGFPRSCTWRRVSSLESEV
In short: as §1, with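 “data. […]” for “data.”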

[5] = biological target: Glutamate NMDA receptor; Grin1/Grin2a (Rattus norvegicus, UniProt P35439+Q00959); assay: Antagonist activity at rat recombinant NR1-NR2A receptor expressed in Xenopus oocytes at holding potential of -40mV by two-electrode voltage-clamp electrophysiology; assay type: functional, cell-based, Oocyte; settings: read-out: IC50
Chain of Glutamate NMDA receptor; Grin1/Grin2a (Q00959 whole entry, other chains not shown): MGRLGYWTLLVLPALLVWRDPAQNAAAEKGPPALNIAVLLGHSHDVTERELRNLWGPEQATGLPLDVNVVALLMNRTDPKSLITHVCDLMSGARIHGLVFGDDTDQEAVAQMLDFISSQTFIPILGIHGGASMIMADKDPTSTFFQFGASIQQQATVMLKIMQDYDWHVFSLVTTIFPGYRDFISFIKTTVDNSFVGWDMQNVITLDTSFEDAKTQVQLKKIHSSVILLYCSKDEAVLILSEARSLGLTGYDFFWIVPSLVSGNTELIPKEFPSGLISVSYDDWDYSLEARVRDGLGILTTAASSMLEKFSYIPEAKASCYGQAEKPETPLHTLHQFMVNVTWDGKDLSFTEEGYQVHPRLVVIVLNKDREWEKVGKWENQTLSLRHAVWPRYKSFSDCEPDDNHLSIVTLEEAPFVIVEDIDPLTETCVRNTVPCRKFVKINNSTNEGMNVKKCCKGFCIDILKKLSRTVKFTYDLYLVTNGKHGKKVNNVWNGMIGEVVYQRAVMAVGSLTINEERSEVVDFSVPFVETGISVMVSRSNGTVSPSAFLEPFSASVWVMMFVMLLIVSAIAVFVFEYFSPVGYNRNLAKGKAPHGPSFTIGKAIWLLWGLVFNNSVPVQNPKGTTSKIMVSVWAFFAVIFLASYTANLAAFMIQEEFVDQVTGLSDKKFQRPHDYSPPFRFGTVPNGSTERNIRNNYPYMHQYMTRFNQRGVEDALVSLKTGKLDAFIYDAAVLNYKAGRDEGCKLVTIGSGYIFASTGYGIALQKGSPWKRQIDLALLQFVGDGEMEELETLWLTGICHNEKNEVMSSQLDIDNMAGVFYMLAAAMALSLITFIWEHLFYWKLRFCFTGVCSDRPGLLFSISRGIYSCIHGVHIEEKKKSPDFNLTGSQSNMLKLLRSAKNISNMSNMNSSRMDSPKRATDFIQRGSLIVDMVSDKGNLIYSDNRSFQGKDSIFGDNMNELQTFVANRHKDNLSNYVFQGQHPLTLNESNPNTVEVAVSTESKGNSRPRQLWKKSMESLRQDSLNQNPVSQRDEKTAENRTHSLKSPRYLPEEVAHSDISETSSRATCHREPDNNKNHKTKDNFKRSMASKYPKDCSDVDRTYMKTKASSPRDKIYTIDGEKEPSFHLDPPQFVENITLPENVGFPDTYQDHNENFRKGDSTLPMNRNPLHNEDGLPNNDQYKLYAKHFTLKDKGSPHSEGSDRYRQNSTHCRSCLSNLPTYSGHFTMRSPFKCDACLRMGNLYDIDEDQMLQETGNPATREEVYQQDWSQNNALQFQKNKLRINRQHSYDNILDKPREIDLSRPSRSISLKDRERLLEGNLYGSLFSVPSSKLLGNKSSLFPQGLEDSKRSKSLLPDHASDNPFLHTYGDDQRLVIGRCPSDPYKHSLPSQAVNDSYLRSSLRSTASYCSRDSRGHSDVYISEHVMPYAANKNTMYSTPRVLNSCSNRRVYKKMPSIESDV
In short: as §1, with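 “data. […]” for “data.”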

Rattus norvegicus [6] = species on record: Rattus norvegicus; assay: Selectivity ratio of IC50 for rat recombinant NR1-NR2A receptor to IC50 for rat recombinant NR1-NR2D receptor
In short: (§2)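 Ratio of fitted IC50 values, either NR2A/NR2D or GluR1/NR2D, from two-electrode voltage-clamp Hill fits in oocytes. Where noted, calculated from IC50 values rounded to the nearest μM.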

Rattus norvegicus [7] = species on record: Rattus norvegicus; assay: Selectivity ratio of IC50 for rat recombinant GLuR1 to IC50 for rat recombinant NR1-NR2D receptor; in short: as §2

| IC50 (Glutamate receptor 1) | IC50 [2] | IC50 [3] | IC50 [4] | IC50 [5] | Ratio IC50 (Rattus norvegicus [6]) | Ratio IC50 (Rattus norvegicus [7]) | SMILES | IC50 [1] |
| --- | --- | --- | --- | --- | --- | --- | --- | --- |
| > 300 µM | 27 µM | 177 µM | 33 µM | 135 µM |  |  | O=C(O)c1cccc(-n2c(/C=C/c3ccc([N+](=O)[O-])cc3)nc3ccccc3c2=O)c1 | Not Active |
| 200 µM | 7 µM | 98 µM | 6 µM | 101 µM | 14 | 29 | CC(C)c1ccc2nc(/C=C/c3cccc([N+](=O)[O-])c3)n(-c3ccc(C(=O)O)cc3)c(=O)c2c1 |  |
| 131 µM | 4 µM | 30 µM | 4 µM | 19 µM | 5 | 33 | O=C(O)c1ccc(-n2c(/C=C/c3cccc([N+](=O)[O-])c3)nc3ccc(/C=C/c4ccccc4)cc3c2=O)cc1 |  |
| > 300 µM | 171 µM | 122 µM | 284 µM | > 300 µM | 1 | 1 | O=C(O)c1ccc(-n2c(/C=C/c3ccc(N4CCOCC4)cc3)nc3ccccc3c2=O)cc1 |  |
| 103 µM | 11 µM | 36 µM | 20 µM | 63 µM | 6 | 9 | COc1ccc2cc(/C=C/c3nc4ccccc4c(=O)n3-c3ccc(C(=O)O)cc3)ccc2c1 |  |
| 5 µM | 2 µM | 3 µM | 2 µM | 11 µM | 6 | 3 | O=C(O)c1ccc(-n2c(/C=C/c3cccc([N+](=O)[O-])c3)nc3ccc(-c4ccccc4)cc3c2=O)cc1 |  |
|  |  | 17 µM | 8 µM | 11 µM |  |  | O=C(O)c1ccc(-n2c(/C=C/c3ccccc3[N+](=O)[O-])nc3ccccc3c2=O)cc1 | Not Active |
| > 300 µM | 3 µM | > 300 µM | 6 µM | 229 µM | 76 | > 100 | COc1ccc2nc(/C=C/c3cccc([N+](=O)[O-])c3)n(-c3ccc(C(=O)O)cc3)c(=O)c2c1 |  |
| 208 µM | 22 µM | 89 µM | 33 µM | 73 µM | 3 | 9 | O=C(O)c1ccc(-n2c(/C=C/c3ccc(OC(F)F)cc3)nc3ccccc3c2=O)cc1 |  |
| 138 µM | 38 µM | 46 µM | 39 µM | 218 µM | 6 | 4 | COC(=O)c1ccc(-n2c(/C=C/c3cccc([N+](=O)[O-])c3)nc3ccc(OC)cc3c2=O)cc1 |  |
| 8 µM | 1 µM | 13 µM | 2 µM | 17 µM | 17 | 8 | O=C(O)c1ccc(-n2c(/C=C/c3cccc([N+](=O)[O-])c3)nc3ccc(Br)cc3c2=O)cc1 |  |
| 61 µM | 4 µM | 31 µM | 6 µM | 26 µM | 7 | 15 | O=C(O)c1ccc(-n2c(/C=C/c3cccnc3)nc3ccc(I)cc3c2=O)cc1 |  |
| 31 µM | 0.6 µM | 6 µM | 1 µM | 18 µM | 18 | 52 | O=C(O)c1ccc(-n2c(/C=C/c3cccc([N+](=O)[O-])c3)nc3ccc(I)cc3c2=O)cc1 |  |
| 41 µM | 15 µM | 52 µM | 16 µM | 32 µM | 2 | 3 | O=C(O)c1ccc(-n2c(/C=C/c3cccc([N+](=O)[O-])c3)nc3cc(Cl)ccc3c2=O)cc1 |  |
| 23 µM | 4 µM | 66 µM | 13 µM | 53 µM | 13 | 6 | O=C(O)c1ccc(-n2c(/C=C/c3ccccc3)nc3ccc(I)cc3c2=O)cc1 |  |
| 220 µM | 9 µM | 109 µM | 18 µM | 73 µM | 8 | 24 | COc1cccc(/C=C/c2nc3ccc(OC)cc3c(=O)n2-c2ccc(C(=O)O)cc2)c1 |  |
| 27 µM | 2 µM | 15 µM | 5 µM | 12 µM | 6 | 14 | Cc1ccc2nc(/C=C/c3cccc([N+](=O)[O-])c3)n(-c3ccc(C(=O)O)cc3)c(=O)c2c1 |  |
| 41 µM | 6 µM | 39 µM | 15 µM | 80 µM | 13 | 7 | COC(=O)c1cccc(/C=C/c2nc3ccc(OC)cc3c(=O)n2-c2ccc(C(=O)O)cc2)c1 |  |
| 82 µM | 6 µM | 68 µM | 22 µM | 25 µM | 4 | 14 | O=C(O)c1ccc(-n2c(/C=C/c3cccc4ccccc34)nc3ccccc3c2=O)cc1 |  |
| 4 µM | 2 µM | 5 µM | 2 µM | 11 µM | 6 | 2 | O=C(O)c1ccc(-n2c(/C=C/c3cccc([N+](=O)[O-])c3)nc3cc4ccccc4cc3c2=O)cc1 |  |
| 244 µM | 22 µM | 79 µM | 42 µM | 211 µM | 10 | 11 | CSc1ccc(/C=C/c2nc3ccccc3c(=O)n2-c2ccc(C(=O)O)cc2)cc1 |  |
| 96 µM | 10 µM | > 300 µM | 43 µM | 237 µM | 24 | 10 | O=C(O)c1ccc(-n2c(/C=C/c3cccc([N+](=O)[O-])c3)nc3ccc(O)cc3c2=O)cc1 |  |
| 64 µM | 4 µM | 49 µM | 7 µM | 45 µM | 11 | 16 | O=C(O)c1cccc(-n2c(/C=C/c3cccnc3)nc3ccc(I)cc3c2=O)c1 |  |

| SMILES | IC50 (Glutamate receptor 1) | IC50 [2] | IC50 [3] | IC50 [4] | IC50 [5] | Ratio IC50 (Rattus norvegicus [6]) | Ratio IC50 (Rattus norvegicus [7]) | IC50 [1] |
| --- | --- | --- | --- | --- | --- | --- | --- | --- |
| COc1ccc(-n2c(/C=C/c3cccc([N+](=O)[O-])c3)nc3ccccc3c2=O)cc1 | 178 µM | 168 µM | > 300 µM | 152 µM | > 300 µM |  |  | Not Active |
| O=C(O)c1ccccc1-n1c(/C=C/c2ccc([N+](=O)[O-])cc2)nc2ccccc2c1=O | > 300 µM | 278 µM | 197 µM | > 300 µM | > 300 µM |  |  | Not Active |
| COc1ccccc1-n1c(/C=C/c2cccnc2)nc2ccc(I)cc2c1=O | 199 µM | 3 µM | 30 µM | 3 µM | 31 µM | 10 | 66 |  |
| Cc1ccccc1-n1c(/C=C/c2cccnc2)nc2ccc(I)cc2c1=O | 83 µM | 25 µM | 156 µM | 70 µM | > 300 µM | > 12 | 3 |  |
| O=c1c2ccccc2nc(/C=C/c2cccnc2)n1-c1ccccc1 | 74 µM | 35 µM | 51 µM | 140 µM | 40 µM | 1 | 2 |  |
| COc1ccc(-n2c(/C=C/c3ccccc3[N+](=O)[O-])nc3ccccc3c2=O)cc1 | 223 µM | 125 µM |  | 143 µM | > 300 µM |  |  | Not Active |
| O=c1c2cc(I)ccc2nc(/C=C/c2cccnc2)n1-c1ccccc1 | > 300 µM | 108 µM | > 300 µM | > 300 µM | 132 µM | 1 | 3 |  |

Reference: ChEMBL document CHEMBL1212913, “Quinazolin-4-one derivatives: A novel class of noncompetitive NR2C/D subunit-selective N-methyl-D-aspartate receptor antagonists” (J Med Chem, 2010)
